Test results reported in ChEMBL document CHEMBL1124106, “Synthesis of diethylenetriaminepentaacetic acid conjugated inulin and utility for cellular uptake of liposomes” (J Med Chem, 1988).
Several values for one entry are separate records, joined by “and”; a condition that tells them apart may be missing. Identical values can stand only once.

How the values were obtained:
[1] = tested on: Mus musculus; experiment: Biodistribution in mice heart, after 1 hr of intravenous administration of 1-2 ug of compound (entrapped in bovine brain sphingomyelin/ cholesterol multilamellar vehicles); assay type: ADME, organism-based; details: in vivo
Method in brief: (§1)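 BALB/c mice (about 25 g), 3–5 per group, given 50–100 μL tail-vein injection of 111In-labeled conjugate entrapped in SM/CH (2:1 mol/mol) multilamellar vesicles, approx. 100 000 cpm; dose 1–2 μg phospholipid/g body weight. Killed by cervical dislocation at set times; blood, cumulative excretion and rinsed, blotted, weighed tissues γ-counted, blood background subtracted. Result is % injected dose ± SD.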

[2] = tested on: Mus musculus; experiment: Biodistribution of compound in mice leg muscle after 1 hr of intravenous injection; assay type: ADME, organism-based, Muscle tissue; details: in vivo
Method in brief: (§2)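 BALB/c mice (about 25 g), n = 4. Free ¹¹¹In- or ⁶⁷Ga-labeled compound (50–100 μL, about 100 000 cpm) was injected into a tail vein. Mice were held in separate cages and killed by cervical dislocation, with blood and cumulative excreta collected. Tissues were rinsed, blotted, weighed and γ-counted, with blood background subtracted (blood volume 8.0%). Values are % injected dose ± SD.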

[3] = tested on: Mus musculus; experiment: Biodistribution in mice leg muscle, after 24 hr of intravenous administration of 1-2 ug of compound (entrapped in bovine brain sphingomyelin/ cholesterol multilamellar vehicles); assay type: ADME, organism-based, Muscle tissue; details: in vivo; method in brief: as §1
[4] = tested on: Mus musculus; experiment: Biodistribution of compound in mice intestine after 1 hr of intravenous injection; assay type: ADME, organism-based; details: in vivo; method in brief: as §2
[5] = tested on: Mus musculus; experiment: Biodistribution in mice stomach, after 1 hr of intravenous administration of 1-2 ug of compound (entrapped in bovine brain sphingomyelin/ cholesterol multilamellar vehicles); assay type: ADME, organism-based; details: in vivo; method in brief: as §1
[6] = tested on: Mus musculus; experiment: Biodistribution of compound in mice blood after 0.17 hr of intravenous injection; assay type: ADME, organism-based; details: in vivo; method in brief: as §2
[7] = tested on: Mus musculus; experiment: Biodistribution in mice brain, after 24 hr of intravenous administration of 1-2 ug of compound (entrapped in bovine brain sphingomyelin/ cholesterol multilamellar vehicles); assay type: ADME, organism-based; details: in vivo; method in brief: as §1
[8] = tested on: Mus musculus; experiment: Biodistribution in mice intestine, after 48 hr of intravenous administration of 1-2 ug of compound (entrapped in bovine brain sphingomyelin/ cholesterol multilamellar vehicles); assay type: ADME, organism-based; details: in vivo; method in brief: as §1
[9] = Biodistribution in mice excretion, after 1 hr of intravenous administration of 1-2 ug of compound (entrapped in bovine brain sphingomyelin/ cholesterol multilamellar vehicles); assay type: ADME, organism-based; details: mouse, excretion (excreta, not specified further), read-out: ID; method in brief: as §1
[10] = tested on: Mus musculus; experiment: Biodistribution in mice fat, after 1 hr of intravenous administration of 1-2 ug ofcompound (entrapped in bovine brain sphingomyelin/ cholesterol multilamellar vehicles); assay type: ADME, organism-based; details: in vivo; method in brief: as §1
[11] = tested on: Mus musculus; experiment: Biodistribution in mice lung, after 48 hr of intravenous administration of 1-2 ug of compound (entrapped in bovine brain sphingomyelin/ cholesterol multilamellar vehicles); assay type: ADME, organism-based; details: in vivo; method in brief: as §1
[12] = tested on: Mus musculus; experiment: Biodistribution in mice leg muscle, after 48 hr of intravenous administration of compound (entrapped in bovine brain sphingomyelin/ cholesterol multilamellar vehicles); assay type: ADME, organism-based, Muscle tissue; details: in vivo; method in brief: as §1
[13] = tested on: Mus musculus; experiment: Biodistribution of compound in mice tail after 1 hr of intravenous injection; assay type: ADME, organism-based; details: in vivo; method in brief: as §2
[14] = tested on: Mus musculus; experiment: Biodistribution in mice skin, after 1 hr of intravenous administration of 1-2 ug of compound (entrapped in bovine brain sphingomyelin/ cholesterol multilamellar vehicles); assay type: ADME, organism-based, Zone of skin; details: in vivo; method in brief: as §1
[15] = tested on: Mus musculus; experiment: Biodistribution in mice intestine, after 12 hr of intravenous administration of 1-2 ug of compound (entrapped in bovine brain sphingomyelin/ cholesterol multilamellar vehicles); assay type: ADME, organism-based; details: in vivo; method in brief: as §1
[16] = tested on: Mus musculus; experiment: Biodistribution of compound in mice kidneys after 1 hr of intravenous injection; assay type: ADME, organism-based, Kidney; details: in vivo; method in brief: as §2
[17] = tested on: Mus musculus; experiment: Biodistribution in mice blood, after 24 hr of intravenous administration of 1-2 ug of compound (entrapped in bovine brain sphingomyelin/ cholesterol multilamellar vehicles); assay type: ADME, organism-based; details: in vivo; method in brief: as §1
[18] = tested on: Mus musculus; experiment: Biodistribution of compound in mice liver after 21 hr of intravenous injection; assay type: ADME, organism-based; details: in vivo; method in brief: as §2
[19] = tested on: Mus musculus; experiment: Biodistribution of compound in mice carcass after 0.17 hr of intravenous injection; assay type: ADME, organism-based; details: in vivo; method in brief: as §2
[20] = tested on: Mus musculus; experiment: Biodistribution in mice liver, after 1 hr of intravenous administration of 1-2 ug of compound (entrapped in bovine brain sphingomyelin/ cholesterol multilamellar vehicles); assay type: ADME, organism-based; details: in vivo; method in brief: as §1
[21] = tested on: Mus musculus; experiment: Biodistribution in mice liver, after 48 hr of intravenous administration of 1-2 ug ofcompound (entrapped in bovine brain sphingomyelin/ cholesterol multilamellar vehicles); assay type: ADME, organism-based; details: in vivo; method in brief: as §1
[22] = tested on: Mus musculus; experiment: Biodistribution in mice lung, after 1 hr of intravenous administration of 1-2 ug of compound (entrapped in bovine brain sphingomyelin/ cholesterol multilamellar vehicles); assay type: ADME, organism-based; details: in vivo; method in brief: as §1
[23] = tested on: Mus musculus; experiment: Biodistribution in mice brain, after 12 hr of intravenous administration of 1-2 ug of compound (entrapped in bovine brain sphingomyelin/ cholesterol multilamellar vehicles); assay type: ADME, organism-based; details: in vivo; method in brief: as §1
[24] = tested on: Mus musculus; experiment: Biodistribution in mice skin, after 12 hr of intravenous administration of 1-2 ug of compound (entrapped in bovine brain sphingomyelin/ cholesterol multilamellar vehicles); assay type: ADME, organism-based, Zone of skin; details: in vivo; method in brief: as §1
[25] = tested on: Mus musculus; experiment: Biodistribution of compound in mice carcass after 1 hr of intravenous injection; assay type: ADME, organism-based; details: in vivo; method in brief: as §2
[26] = tested on: Mus musculus; experiment: Biodistribution in mice fat, after 24 hr of intravenous administration of 1-2 ug of compound (entrapped in bovine brain sphingomyelin/ cholesterol multilamellar vehicles); assay type: ADME, organism-based; details: in vivo; method in brief: as §1
[27] = tested on: Mus musculus; experiment: Biodistribution of compound in mice tail after 21 hr of intravenous injection; assay type: ADME, organism-based; details: in vivo; method in brief: as §2
[28] = tested on: Mus musculus; experiment: Biodistribution in mice stomach, after 24 hr of intravenous administration of 1-2 ug of ofcompound (entrapped in bovine brain sphingomyelin/ cholesterol multilamellar vehicles); assay type: ADME, organism-based; details: in vivo
Method in brief: (§3)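 BALB/c mice (about 25 g), groups of 2–5. Compound ¹¹¹In-loaded into SM/CH (2:1, mol/mol) multilamellar vesicles, given as a single tail-vein injection. Lipid dose was 1–2 μg phospholipid/g body weight, in 50–100 μL carrying about 100 000 cpm. Mice were killed by cervical dislocation. Organs were rinsed, blotted, weighed and γ-counted, with blood background subtracted. Values are % injected dose ± SD.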

[29] = tested on: Mus musculus; experiment: Biodistribution in mice brain, after 1 hr of intravenous administrating 1-2 ug of compound (entrapped in bovine brain sphingomyelin/ cholesterol multilamellar vehicles); assay type: ADME, organism-based; details: in vivo; method in brief: as §1
[30] = tested on: Mus musculus; experiment: Biodistribution in mice spleen, after 1 hr of intravenous aadministration of 1-2 ug of compound (entrapped in bovine brain sphingomyelin/ cholesterol multilamellar vehicles); assay type: ADME, organism-based; details: in vivo; method in brief: as §1
[31] = tested on: Mus musculus; experiment: Biodistribution in mice skin, after 24 hr of intravenous aadministration of 1-2 ug of compound (entrapped in bovine brain sphingomyelin/ cholesterol multilamellar vehicles); assay type: ADME, organism-based, Zone of skin; details: in vivo; method in brief: as §1
[32] = tested on: Mus musculus; experiment: Biodistribution in mice blood, after 12 hr of intravenous administration of 1-2 ug of compound (entrapped in bovine brain sphingomyelin/ cholesterol multilamellar vehicles); assay type: ADME, organism-based; details: in vivo; method in brief: as §1
[33] = Biodistribution in mice excretion, after 48 hr of intravenous administration of 1-2 ug of compound (entrapped in bovine brain sphingomyelin/ cholesterol multilamellar vehicles) at; assay type: ADME, organism-based; details: mouse, excretion (excreta, not specified further), read-out: ID; method in brief: as §1
[34] = tested on: Mus musculus; experiment: Biodistribution in mice stomach, after 48 hr of intravenous administration of 1-2 ug of compound (entrapped in bovine brain sphingomyelin/ cholesterol multilamellar vehicles); assay type: ADME, organism-based; details: in vivo; method in brief: as §3
[35] = tested on: Mus musculus; experiment: Biodistribution of compound in mice spleen after 1 hr of intravenous injection; assay type: ADME, organism-based; details: in vivo; method in brief: as §2
[36] = tested on: Mus musculus; experiment: Biodistribution of compound in mice leg muscle after 0.17 hr of intravenous injection; assay type: ADME, organism-based, Muscle tissue; details: in vivo; method in brief: as §2
[37] = tested on: Mus musculus; experiment: Biodistribution in mice carcass, after 48 hr of intravenous administrating 1-2 ug of compound (entrapped in bovine brain sphingomyelin/ cholesterol multilamellar vehicles); assay type: ADME, organism-based; details: in vivo; method in brief: as §1
[38] = tested on: Mus musculus; experiment: Biodistribution of compound in mice blood after 21 hr of intravenous injection; assay type: ADME, organism-based; details: in vivo; method in brief: as §2

ID [1]: 0%
ID [2]: 0.8% and 1.3%
ID [3]: 0.2%
ID [4]: 0.8% and 1.4%
ID [5]: 0.8%
ID [6]: 21.1% and 20.9%
ID [7]: 0.2%
ID [8]: 0.6%
dose excreted at 1 h [9]: 0%
ID [10]: 0.3%
ID [11]: 0.2%
ID [12]: 0.3%
ID [13]: 2%
ID [14]: 1.6%
ID [15]: 1%
ID [16]: 1.9% and 1.7%
ID [17]: 0.4%
ID [18]: 0.4% and 2.1%
ID [19]: 14.2% and 19.3%
ID [20]: 55.1%
ID [21]: 62.4%
ID [22]: 0.4%
ID [23]: 0%
ID [24]: 1.1%
ID [25]: 4.1% and 9.1%
ID [26]: 0.4%
ID [27]: 2.1% and 2.3%
ID [28]: 0.1%
ID [29]: 0%
ID [30]: 3.9%
ID [31]: 2%
ID [32]: 0.5%
dose excreted at 48 h [33]: 0%
ID [34]: 0%
ID [35]: 0.1% and 0%
ID [36]: 3.2% and 3.1%
ID [37]: 1.3%
ID [38]: 1% and 0.7%
SMILES: NCCNC(=O)CN(CCN(CCN(CC(=O)O)CC(=O)O)CC(=O)O)CC(=O)O
